IDH1 mut inh = IDH1 R132H (human) inhibition | 70,000 compounds, 0.18% hits | O75874 | IDH1 R132H reductase, diaphorase/resazurin fluorescence, 60 min | AID 624101 | inhibition, % at 10 µM; in the data active = inhibition above about 34%; inconclusive = no clear call, values can overlap the other calls; inactive = below about 11%;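 note: 0% = DMSO and 100% = no enzyme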
Target sequence (O75874 whole entry R132H): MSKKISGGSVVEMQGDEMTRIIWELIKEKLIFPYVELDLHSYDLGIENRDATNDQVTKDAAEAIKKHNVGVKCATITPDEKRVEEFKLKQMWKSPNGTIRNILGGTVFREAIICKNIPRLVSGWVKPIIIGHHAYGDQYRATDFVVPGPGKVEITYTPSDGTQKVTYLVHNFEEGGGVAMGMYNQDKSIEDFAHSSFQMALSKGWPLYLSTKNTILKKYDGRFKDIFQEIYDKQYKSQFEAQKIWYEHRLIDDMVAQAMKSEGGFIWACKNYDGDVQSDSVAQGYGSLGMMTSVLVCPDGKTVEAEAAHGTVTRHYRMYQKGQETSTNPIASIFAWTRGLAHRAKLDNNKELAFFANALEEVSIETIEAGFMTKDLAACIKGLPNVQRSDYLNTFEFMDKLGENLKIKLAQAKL
GASC1 inh = inhibitors of human demethylase GASC-1 KDM4C | 96,000 compounds, 0.15% hits | GST-KDM4C 2-372, H3K9me3 peptide, LANCE TR-FRET | inhibition, % at 12.5 µM | Q9H3R0;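 active = mean replicate inhibition above about 25%, with at least 55% of replicates also reaching it, limit read from the data, passing the limit was not always enough; inconclusive = only one of those two conditions met; inactive = neither condition met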
Target sequence (Q9H3R0 2-372 limits assumed): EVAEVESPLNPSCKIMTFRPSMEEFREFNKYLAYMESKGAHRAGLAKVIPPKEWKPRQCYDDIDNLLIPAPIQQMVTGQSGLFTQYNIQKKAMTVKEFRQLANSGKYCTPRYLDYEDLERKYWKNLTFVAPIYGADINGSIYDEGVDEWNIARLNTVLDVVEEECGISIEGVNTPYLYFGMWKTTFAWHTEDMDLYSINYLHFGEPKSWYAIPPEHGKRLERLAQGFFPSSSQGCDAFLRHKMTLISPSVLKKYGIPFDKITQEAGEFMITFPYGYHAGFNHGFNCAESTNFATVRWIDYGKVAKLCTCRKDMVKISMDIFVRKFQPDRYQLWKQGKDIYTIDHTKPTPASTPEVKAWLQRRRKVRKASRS
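System: N-terminal GST-fused human GASC-1 (KDM4C) fragment, residues 2-372 / Amount: 10 nM GST-KDM4C in enzyme reaction / Also added: H3K9me3 peptide with Fe(II)/2OG / Times: 30 min demethylation and 1 h detection at room temperature / Signal: LANCE TR-FRET / Read-out basis: Fall in 671/618 emission ratio as inhibition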
Pf Dd2 inh = P. falciparum Dd2 growth inhibition; activity change, % at 10 µM; AID 1159554; 94,000 compounds, 2.3% hits; SYBR Green, 72 h; stronger effect = lower value; in the data active = activity change below about -80%; inconclusive = no clear call, values can overlap the other calls
T cruzi growth-1 = T. cruzi proliferation inhibition | T. cruzi beta-gal in NIH3T3, GalScreen luminescence, 90 h | inhibition, % at 8.34 µM | 77,000 compounds, 5.9% hits;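 active = mean inhibition above about 93%, with at least 55% of replicates each passing it, limit read from the data, passing the limit was not always enough; inconclusive = only one of those two conditions holds; inactive = neither condition holds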
T cruzi growth-2 = blocks T. cruzi growth in NIH3T3 host cells | 5,600 compounds, 72% hits | inhibition, % at 8.35 µM | shares compounds with T cruzi growth-1 | T. cruzi beta-gal in NIH3T3, GalScreen luminescence, 90 h;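 active = mean replicate inhibition above about 95% and at least 55% of replicates individually reaching it, limit read from the data; inconclusive = only one of the two criteria is met; inactive = neither criterion is met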
T cruzi growth-3 = inhibitors of T. cruzi proliferation; shares compounds with T cruzi growth-1; T. cruzi beta-gal in NIH3T3, GalScreen luminescence, 90 h; AID 651740; inhibition, % at 2.09 µM; 5,600 compounds, 21% hits;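 active = mean inhibition above about 95%, with at least 55% of replicates also reaching it, limit read from the data; inconclusive = meets just one of the two conditions; inactive = meets neither condition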;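 note: plate controls were neutral control median for no effect and positive control median for full effect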
3T3 cytotox = kills mouse NIH/3T3 fibroblasts. NIH/3T3 viability, CellTiter-Glo ATP luminescence, 90 h. cytotoxicity (signal decrease), % at 8.35 µM. AID 651742. 5,600 compounds, 14% hits. shares compounds with T cruzi growth-1;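 active = mean signal decrease across replicates above about 35% based on untreated-well scatter, with enough replicates individually passing, limit read from the data; inconclusive = no rule stated though some were filed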;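 note: 0% = median of neutral control wells and 100% = median of positive control wells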
3T3 cytotox 2 = kills mouse NIH/3T3 fibroblasts; inhibition, % at 24.9 µM; shares compounds with T cruzi growth-1; 5,600 compounds, 56% hits; NIH/3T3 viability, CellTiter-Glo ATP luminescence, 90 h; AID 651744;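 active = mean loss of cell viability signal at or above a set limit, and enough replicates individually reaching it; inconclusive = meets only the mean limit or only the replicate share; inactive = meets neither condition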;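 note: 0% = median of neutral control wells and 100% = median of positive control wells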
* = called active by the depositor; ? = inconclusive; nt = no result given; + = active, no number. Rows were chosen to be rich in hits. Some 5.8% of all compounds tested hit in one or more screens of this group.

SMILES	IDH1 mut inh	GASC1 inh	Pf Dd2 inh	T cruzi growth-1	T cruzi growth-2	T cruzi growth-3	3T3 cytotox	3T3 cytotox 2
Cc1ccc(NC(=O)COc2ccccc2)c(NC(=O)c2cccs2)c1	-0.2	nt	nt	nt	nt	nt	nt	nt
Cc1ccc(-c2cc(C(F)(F)F)n3nc(C(=O)NCc4cc(C)n(C)n4)cc3n2)cc1C	0.0	nt	nt	nt	nt	nt	nt	nt
C[C@@H]1CN([C@H](C)CO)C(=O)c2cc(-c3cccnc3)cnc2O[C@@H]1CN(C)Cc1ccc(Oc2ccccc2)cc1	-0.1	4.8	-11.5	37.4	nt	nt	nt	nt
COC(=O)CSc1nc(-c2ccc(F)cc2)[nH]c1-c1ccc(C)cc1	-1.0	nt	nt	nt	nt	nt	nt	nt
Cc1ccc(NC(=O)COc2ccccc2Cl)c([N+](=O)[O-])c1	-0.3	nt	nt	nt	nt	nt	nt	nt
N#Cc1c(NC(=O)CSc2nnc3c(n2)[nH]c2ccccc23)sc2c1CCCC2	-0.2	nt	nt	nt	nt	nt	nt	nt
Cn1cnc(S(=O)(=O)N2CCCCN3[C@@H](CO)[C@H](c4ccc(-c5ccccc5)cc4)[C@@H]3C2)c1	nt	0.2	42.4	100.4*	-13.5	9.9	9.0	32.6*
COCC(=O)N1[C@H](C#N)[C@H](c2ccc(C#CCC3CCCC3)cc2)[C@H]1CO	nt	-3.1	7.8	88.5	nt	nt	nt	nt
C[C@H]1CCCCO[C@@H](CN(C)S(=O)(=O)c2ccc(Cl)cc2)[C@@H](C)CN([C@@H](C)CO)C(=O)c2cc(NC(=O)CCC(F)(F)F)ccc2O1	nt	0.4	-82.7*	116.7*	109.6*	73.0	-20.2	15.9
Cc1noc(C)c1S(=O)(=O)Nc1ccc2c(c1)C(=O)N([C@H](C)CO)C[C@H](C)[C@H](CN(C)Cc1ccc(C(F)(F)F)cc1)OCCCC[C@H](C)O2	nt	8.4	-64.1	101.2*	97.1*	105.4*	29.4	104.7*
CS(=O)(=O)N(CC(=O)Nc1ccc2c(c1)OCCO2)c1cc(Cl)c(Cl)cc1Cl	0.1	nt	nt	nt	nt	nt	nt	nt
Cc1ccc([N+](=O)[O-])cc1NC(=O)CSc1nnnn1C1CC2CCC1C2 (configuration not stated)	-0.8	nt	nt	nt	nt	nt	nt	nt
Cc1ccc(S(=O)(=O)Nc2ccc3c(c2)C(=O)N([C@@H](C)CO)C[C@H](C)[C@H](CN(C)C(=O)Nc2cccc4ccccc24)OCCCC[C@@H](C)O3)cc1	nt	-1.7	?	68.5	nt	nt	nt	nt
CC(=O)N(C)C[C@H]1[C@H](c2ccc(-c3ccccc3)cc2)[C@@H](CO)N1C(=O)C1CC1	nt	1.6	-6.5	?	15.2	-15.0	6.8	13.0
C[C@H]1CN([C@@H](C)CO)S(=O)(=O)c2ccc(-c3ccncc3)cc2O[C@H]1CN(C)Cc1ccccn1	nt	0.8	-11.9	103.4*	96.7*	86.0	-0.4	28.4*
CN1C(=O)c2cc(NC(=O)Cc3cccs3)ccc2OC[C@H]2O[C@H](CC(=O)N[C@H]3CCN(Cc4ccccc4)C3)CC[C@@H]21	nt	0.6	nt	104.8*	?	65.9	-23.5	-46.5
N#Cc1cccc(-c2ccc3c(c2)[C@H]2[C@H](CCN2Cc2ccc4c(c2)OCO4)[C@H](CO)N3)c1	nt	0.0	-71.1	46.4	nt	nt	nt	nt
COC(=O)/C=C(\C)CCC1(C)C(C)CCC2(C)C(C)=CC(=O)CC21 (configuration not stated)	-0.3	nt	nt	nt	nt	nt	nt	nt
C=C1C(=O)O[C@H]2[C@H]1[C@@H](OC(=O)C(C)(O)C(C)Cl)C(OC(C)=O)/C(C(=O)OC)=C\CC[C@@]1(C)O[C@H]21 (some centres not stated)	-0.7	nt	nt	nt	nt	nt	nt	nt
C[C@H]1CN([C@@H](C)CO)C(=O)c2cc(NC(=O)Nc3ccc(C(F)(F)F)cc3)ccc2O[C@H]1CN(C)Cc1ccc(-c2ccccc2)cc1	0.2	-0.2	8.1	118.1*	106.4*	?	28.8	103.9*
CCCN(C)C[C@@H]1Oc2cc(C#Cc3ccccc3)ccc2S(=O)(=O)N([C@H](C)CO)C[C@@H]1C	0.7	-3.2	-77.7	43.9	nt	nt	nt	nt
Cn1cnc(S(=O)(=O)N2CCCCN3[C@H](CO)[C@H](c4ccc(-c5ccc(F)cc5)cc4)[C@H]3C2)c1	nt	0.3	44.1	?	?	18.4	18.9	40.6*
O=C(C[C@@H]1CC[C@H]2[C@@H](COC[C@H](O)CN2S(=O)(=O)c2cccc(Cl)c2)O1)Nc1ccc(-c2ccccc2)cc1	nt	-2.8	-2.5	?	110.0*	71.5	22.3	105.3*
C[C@H](CO)N1C[C@H](C)[C@H](CN(C)Cc2ccc(Oc3ccccc3)cc2)Oc2ccc(NS(=O)(=O)c3ccc(Cl)cc3)cc2C1=O	nt	1.0	-6.3	?	106.9*	63.9	-0.2	104.4*
O=C(Nc1ccccc1F)N1CCCCN2[C@@H](CO)[C@H](c3ccc(-c4cccnc4)cc3)[C@@H]2C1	nt	-0.2	10.4	101.8*	106.1*	40.4	-10.4	33.7*
SMILES	IDH1 mut inh	GASC1 inh	Pf Dd2 inh	T cruzi growth-1	T cruzi growth-2	T cruzi growth-3	3T3 cytotox	3T3 cytotox 2
O=C(CN1CCN(S(=O)(=O)c2ccc3ccccc3c2)CC1)Nc1cc(Cl)ccc1Cl	0.7	nt	nt	nt	nt	nt	nt	nt
COc1cccc(NC(=O)N(C)C[C@H]2Oc3ncc(C#Cc4ccccc4)cc3C(=O)N([C@H](C)CO)C[C@H]2C)c1	nt	nt	-32.3	95.5	nt	nt	nt	nt
COc1ccc(S(=O)(=O)Nc2ccc3c(c2)CC(=O)N([C@H](C)CO)C[C@H](C)[C@@H](CN(C)Cc2ccc4c(c2)OCO4)O3)cc1	2.1	1.0	-24.9	?	107.5*	62.4	-16.6	-5.3
CC(C)CC#Cc1ccc2c(c1)O[C@H](CN(C)C(=O)NC(C)C)[C@@H](C)CN([C@H](C)CO)S2(=O)=O	0.2	-1.3	-4.8	84.7	nt	nt	nt	nt
COc1ccccc1-n1nnnc1SCC(=O)Nc1ccccc1SC	0.0	nt	nt	nt	nt	nt	nt	nt
C[C@H]1CCCCO[C@H](CN(C)S(=O)(=O)c2ccc(Cl)cc2)[C@@H](C)CN([C@@H](C)CO)C(=O)c2cc(NS(=O)(=O)c3cccs3)ccc2O1	nt	0.1	nt	113.9*	104.3*	62.4	8.0	-19.4
C[C@@H]1CN([C@@H](C)CO)S(=O)(=O)c2ccc(C#Cc3ccccn3)cc2O[C@H]1CN(C)Cc1ccccc1	-2.4	-43.1	-72.8	85.7*	?	103.4*	18.7	33.0*
O=C(c1cccc(F)c1)N1CCCCN2[C@@H](CO)[C@H](c3ccc(-c4ccncc4)cc3)[C@@H]2C1	nt	1.1	-64.3	109.2*	101.4*	89.3	11.0	46.5*
Cc1cccc(S(=O)(=O)N2CCCCN3[C@H](CO)[C@H](c4ccc(-c5ccccc5)cc4)[C@@H]3C2)c1	nt	nt	10.5	115.8*	98.1*	79.7	-10.3	50.7*

Source: PubChem BioAssay
